# Reference: ChEMBL document CHEMBL2093137, “WHO-TDR NTD Screening”
# pIC50: −log10 of the molar value.
# Legend:
# Onchocerca lienalis [1] = test: (§1) WHO-TDR: Onchocerciasis; format: functional; set-up: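 at 12.5 µM on microfilariae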
# In short: (§2)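 A diverse library of 10,000 compounds from Life Chemicals, filtered for drug-likeness and reactive groups, was screened against whole microfilariae of Onchocerca ochengi or Onchocerca lienalis. These animal pathogens served as stand-ins for the human parasite. Activity is given as percent inhibition and as IC50.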
# Onchocerca lienalis [2] = test: as §1; format: functional, organism-based; in short: as §2
# Trypanosoma cruzi = test: WHO-TDR: Chagas disease; format: functional, organism-based, Homo sapiens; settings: MRC5
# In short: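 Each IC50 reflects antiparasitic potency against intracellular amastigotes of Trypanosoma cruzi Tulahuen CL2 beta-galactosidase strain. These were cultured in MRC-5SV2 human lung fibroblasts and exposed to a 10,000-compound diverse Life Chemicals library screened according to published standard procedures with a reference drug as positive control.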
# [3] = WHO-TDR: Cytotoxicity; format: toxicity, cell-based; settings: human, MRC5 cells
# Leishmania infantum = test: WHO-TDR: Leishmaniasis; format: functional, organism-based, Mus musculus; settings: Macrophage
# In short: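 Antiparasitic potency, reported as IC50, was measured against intracellular Leishmania infantum amastigotes. The parasite strain was MHOM/MA(BE)/67, and murine peritoneal macrophages served as host cells for the screen of a 10,000-compound diverse library from Life Chemicals.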
# Plasmodium falciparum K1 = test: WHO-TDR: Malaria; format: functional, organism-based, Homo sapiens; settings: Erythrocyte
# In short: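 Antiplasmodial potency, expressed as IC50, was measured in a whole-organism assay on intra-erythrocytic Plasmodium falciparum K1 in human red blood cells. The screened library held 10,000 diverse compounds from Life Chemicals.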
# [4] = system: Trypanosoma brucei brucei; test: WHO-TDR: Human African Trypanosomiasis (HAT); format: functional, organism-based; settings: Squib-427
# In short: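 Antiparasitic potency is reported as IC50. The screen covered 10,000 compounds from a diverse Life Chemicals library, filtered for drug-likeness and reactive groups, tested on whole bloodstream-form Trypanosoma brucei of the Squib 427 strain.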
# Brugia malayi [5] = test: (§3) WHO-TDR: Lymphatic Filariasis; format: functional, organism-based;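 for % Inhibition: tested at 10 µM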
# In short: (§4)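 A diverse library of 10,000 compounds from Life Chemicals was screened against Brugia malayi microfilariae in a whole-organism assay. The library had been filtered for drug-likeness and reactive groups. Activity is given as percent inhibition and as IC50.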
# Brugia malayi [6] = test: as §3; format: functional; set-up: concentration or dose not given beside the values; in short: as §4
# Schistosoma mansoni [7] = test: (§5) WHO-TDR: Schistosomiasis; format: functional; set-up: concentration or dose not given beside the values
# In short: (§6)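 A diverse library of 10,000 compounds from Life Chemicals, filtered for drug-likeness and reactive groups, was screened against whole larval and/or adult Schistosoma mansoni worms of the Puerto Rican strain. Previously published standard procedures were followed, with a reference drug as positive control. Activity is given as percent inhibition and as IC50.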
# Brugia malayi [8] = test: as §3; format: functional; set-up: concentration or dose not given beside the values; in short: as §4; remark: listed apart in the source
# Brugia malayi [9] = test: as §3; format: functional, organism-based; in short: as §4; remark: listed apart in the source
# Schistosoma mansoni [10] = test: as §5; format: functional, organism-based; in short: as §6
IC50 (Onchocerca lienalis [2]),IC50 (Leishmania infantum),IC50 (Plasmodium falciparum K1),IC50 [4],pIC50 (Brugia malayi [5]),pIC50 (Brugia malayi [9]),pIC50 (Schistosoma mansoni [10]),Compound,% Inhibition (Onchocerca lienalis [1]),IC50 (Trypanosoma cruzi),IC50 [3],% Inhibition (Brugia malayi [6]),% Inhibition (Schistosoma mansoni [7]),% Inhibition (Brugia malayi [8])
0.344 µg/mL,1.9 µg/mL,0.564 µg/mL,0.309 µg/mL,–,–,–,O=C(Nc1nc(-c2ccccn2)cs1)c1ccc(Cl)s1,100%,< 0.0965 µg/mL,4.39 µg/mL,–,–,–
–,3.74 µg/mL,> 11.5 µg/mL,> 11.5 µg/mL,6.59,5.75,–,Cc1cccc(-n2nc3c(c2NC(=O)Nc2cccc(Cl)c2)CSC3)c1,33.34%,9.48 µg/mL,> 11.5 µg/mL,100%,25%,100%
–,> 15 µg/mL,> 15 µg/mL,> 15 µg/mL,5.15,5.23,–,CCOC(=O)c1ccc(NC(=O)CSc2nnc(NC(=O)C34CC5CC(CC(C5)C3)C4)s2)cc1,40%,> 15 µg/mL,> 15 µg/mL,100%,0%,100%
–,> 10.5 µg/mL,> 10.5 µg/mL,> 10.5 µg/mL,6.07,–,–,O=C(Nc1nnc(S)s1)c1cc(Br)ccc1Cl,0%,> 10.5 µg/mL,> 10.5 µg/mL,100%,0%,0%
–,4.96 µg/mL,> 15.3 µg/mL,> 15.3 µg/mL,5.53,–,–,COC(=O)c1c(NC(=O)c2cc3ccccc3oc2=O)sc2c1CCN(Cc1ccccc1)C2,0%,0.637 µg/mL,8.92 µg/mL,100%,0%,100%
–,0.484 µg/mL,0.572 µg/mL,0.478 µg/mL,6.28,6.28,–,CC(C)N1CCc2c(sc(NC(=O)c3cc4c(ccc5ccccc54)oc3=O)c2C(N)=O)C1,-1%,0.149 µg/mL,0.416 µg/mL,100%,0%,100%
–,4.48 µg/mL,> 13.8 µg/mL,3.6 µg/mL,5.93,–,–,Cc1ccc(S(=O)(=O)Nc2ccccc2C(=O)Nc2nc3c(s2)Cc2ccccc2-3)cc1,0%,4.98 µg/mL,2.51 µg/mL,100%,0%,25%
1.42 µg/mL,0.782 µg/mL,4.75 µg/mL,0.367 µg/mL,–,–,–,O=C(Nc1nc2c(s1)CSc1ccccc1-2)C1COc2ccccc2O1 (configuration not stated),100%,0.502 µg/mL,2.62 µg/mL,0%,100%,33.33%
–,4.73 µg/mL,4.54 µg/mL,0.473 µg/mL,5.31,5.29,–,O=C(COc1cccc2c1CCN(Cc1ccccc1F)C2=O)N1CCC(Cc2ccccc2)CC1,0%,0.557 µg/mL,4.56 µg/mL,100%,0%,100%
1.48 µg/mL,> 12 µg/mL,> 12 µg/mL,3.83 µg/mL,–,–,–,CCn1nnc2c(N3CCN(C(c4ccccc4)c4ccccc4)CC3)ncnc21,100%,3.62 µg/mL,> 12 µg/mL,–,0%,0%
1.75 µg/mL,4.18 µg/mL,0.746 µg/mL,4.18 µg/mL,–,–,5.17,CCOC(=O)N1CCc2c(sc(NC(=O)c3nc4ccccc4s3)c2C(N)=O)C1,100%,1.52 µg/mL,4.58 µg/mL,–,100%,–
–,4.58 µg/mL,0.505 µg/mL,3.73 µg/mL,5.52,–,–,COc1ccc(C(=O)C[n+]2cc(-c3ccc(OC)cc3)n3c2CCCCC3)cc1,0%,< 0.141 µg/mL,0.572 µg/mL,99%,50%,50%
–,> 11.3 µg/mL,5.13 µg/mL,> 11.3 µg/mL,–,–,5.42,Cn1ncc2c(N3CCOCC3)nc(NCCc3c[nH]c4ccccc34)nc21 [TDR79432],0%,2.69 µg/mL,3.75 µg/mL,–,100%,–
